Measurements from ChEMBL document CHEMBL4251545, “Design and synthesis of cenocladamide analogues and their evaluation against breast cancer cell lines” (Medchemcomm, 2017).
pIC50: −log10 of the molar value. Active and inactive are the calls of the source. The calls are words filed in the database; no cut-off is given here.

How the values were obtained:
MDA-MB-231 [1] = test: Antiproliferative activity against human MDA-MB-231 cells at 20 uM after 3 days by DAPI staining-based fluorescence microscopic method relative to control; format: functional
Outline: (§1)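 Controls were 0.5% DMSO (negative) and 1 μM doxorubicin (positive). Cells were fixed in 3.7% formaldehyde, stained with 0.4 μg mL–1 DAPI, and nuclei counted by automated fluorescence microscopy. Proliferation % and cell-loss % were calculated against a 24 h cell count and the DMSO 72 h count.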

MDA-MB-231 [2] = test: Induction of nuclear morphological changes in human MDA-MB-231 cells assessed as nuclear fragmentation by Hoechst 33342 staining-based fluorescence microscopic method; format: functional, cell-based
Outline: (§2)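 Stained 60 min with 1 μg mL–1 Hoechst 33342 and 300 nM MitoTracker Deep Red in RPMI/10% FBS, then imaged by automated fluorescence microscopy. Mitochondrial mass taken as mean cytoplasmic MitoTracker intensity. Nuclear fragmentation index from an apoptosis image-analysis module.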

MDA-MB-231 [3] = test: Cytotoxicity against human MDA-MB-231 cells by MitoTracker Deep Red staining-based fluorescence microscopic method; format: functional, cell-based; outline: as §2
MDA-MB-231 [4] = test: Induction of reactive oxygen species generation in human MDA-MB-231 cells at 6 uM after 3 hrs in presence of N-acetyl-L-cysteine by H2DCFDA dye-based fluorescence microscopic method; format: functional, cell-based; conditions: 20 uM, in the assay text read “at 20 uM” for “at 6 uM”
Outline: (§3)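 MDA-MB-231 cells were exposed for 3 or 24 h, with or without 3 mM N-acetyl-L-cysteine. Intracellular ROS was probed with 10 μM H2DCFDA for 30 min at 37 °C. After a PBS wash, fluorescence intensity was quantified by automated fluorescence microscopy. Cells were grown at 37 °C, 5% CO2.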

MDA-MB-231 [5] = test: Induction of reactive oxygen species generation in human MDA-MB-231 cells at 20 uM after 24 hrs by H2DCFDA dye-based fluorescence microscopic method; format: functional, cell-based; outline: as §3
MDA-MB-231 [6] = test: Induction of reactive oxygen species generation in human MDA-MB-231 cells at 6 uM after 24 hrs by H2DCFDA dye-based fluorescence microscopic method; format: functional, cell-based; conditions: 20 uM, in the assay text read “at 20 uM” for “at 6 uM”; outline: as §3
MDA-MB-231 [7] = test: Cell cycle arrest in human MDA-MB-231 cells assessed as accumulation at S phase at 25 uM after 72 hrs by EdU incorporation-based fluorescence microscopic method; format: functional
Outline: (§4)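 Cells exposed 72 h to 0.2–25 μM, then pulsed 30 min with 30 μM EdU. Fixed in 3.7% paraformaldehyde, permeabilised with 0.1% Triton X100. EdU click-labelled with AF488. Blocked in 3% BSA, then anti-pHH3 (S10) 1:250 and AF647 secondary with Hoechst. S and M phases scored by automated imaging cell-cycle module.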

BT-549 [8] = test: Cytotoxicity against human BT549 cells at 20 uM after 3 days by DAPI staining-based fluorescence microscopic method relative to control; format: functional
T47D [9] = test: Cytotoxicity against human T47D cells at 20 uM after 3 days by DAPI staining-based fluorescence microscopic method relative to control; format: functional
MDA-MB-231 [10] = test: Cytotoxicity against human MDA-MB-231 cells at 20 uM after 3 days by DAPI staining-based fluorescence microscopic method relative to control; format: functional
SK-BR-3 = test: Cytotoxicity against human SKBR3 cells at 20 uM after 3 days by DAPI staining-based fluorescence microscopic method relative to control; format: functional
MCF7 [11] = test: Cytotoxicity against human MCF7 cells at 20 uM after 3 days by DAPI staining-based fluorescence microscopic method relative to control; format: functional
MDA-MB-231 [12] = test: Cell cycle arrest in human MDA-MB-231 cells assessed as accumulation at M phase at 25 uM after 72 hrs by pHH3 detection-based fluorescence microscopic method; format: functional; outline: as §4
MDA-MB-231 [13] = test: Induction of reactive oxygen species generation in human MDA-MB-231 cells at 6 uM after 3 hrs by H2DCFDA dye-based fluorescence microscopic method relative to control; format: functional
Outline: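 Exposed 3 or 24 h to 6 μM, with or without 3 mM N-acetyl-L-cysteine. Cells then loaded with 10 μM H2DCFDA for 30 min at 37 °C, washed with PBS, and fluorescence intensity read by automated fluorescence microscopy.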

HCC38 [14] = test: Cytotoxicity against human HCC38 cells at 20 uM after 3 days by DAPI staining-based fluorescence microscopic method relative to control; format: functional
MDA-MB-231 [15] = test: Induction of necrosis in human MDA-MB-231 cells at 40 uM after 24 hrs by acridine orange/ethidium bromide staining-based flow cytometric method; format: functional, cell-based
Hs-578T [16] = test: Cytotoxicity against human Hs 578T cells at 20 uM after 3 days by DAPI staining-based fluorescence microscopic method relative to control; format: functional
MDA-MB-231 [17] = test: Antiproliferative activity against human MDA-MB-231 cells after 3 days by DAPI staining-based fluorescence microscopic method; format: functional, cell-based; conditions: MDA-MB-231, 72 h
Outline: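 Fixed in 3.7% formaldehyde, nuclei stained with 0.4 μg mL–1 DAPI, counted by automated fluorescence microscopy. Proliferation normalised to 0.5% DMSO and to 24 h cell count; IC50 from dose response.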

MDA-MB-468 [18] = test: Cytotoxicity against human MDA-MB-468 cells at 20 uM after 3 days by DAPI staining-based fluorescence microscopic method relative to control; format: functional
MDA-MB-468 [19] = test: Cytotoxicity against human MDA-MB-468 cells at 0.5 uM after 3 days by DAPI staining-based fluorescence microscopic method relative to control; format: functional; conditions: in the assay text read “at 1 uM” for “at 0.5 uM”; outline: as §1
T47D [20] = test: Cytotoxicity against human T47D cells at 0.5 uM after 3 days by DAPI staining-based fluorescence microscopic method relative to control; format: functional; conditions: in the assay text read “at 1 uM” for “at 0.5 uM”; outline: as §1
MCF7 [21] = test: Cytotoxicity against human MCF7 cells at 0.5 uM after 3 days by DAPI staining-based fluorescence microscopic method relative to control; format: functional; conditions: in the assay text read “at 1 uM” for “at 0.5 uM”; outline: as §1
HCC38 [22] = test: Cytotoxicity against human HCC38 cells at 0.5 uM after 3 days by DAPI staining-based fluorescence microscopic method relative to control; format: functional; conditions: in the assay text read “at 1 uM” for “at 0.5 uM”; outline: as §1
MDA-MB-231 [23] = test: Cytotoxicity against human MDA-MB-231 cells at 0.5 uM after 3 days by DAPI staining-based fluorescence microscopic method relative to control; format: functional; conditions: in the assay text read “at 1 uM” for “at 0.5 uM”; outline: as §1
Hs-578T [24] = test: Cytotoxicity against human Hs 578T cells at 0.5 uM after 3 days by DAPI staining-based fluorescence microscopic method relative to control; format: functional; conditions: in the assay text read “at 1 uM” for “at 0.5 uM”; outline: as §1
HMEC = test: Cytotoxicity against immortalized HMEC at 0.5 uM after 3 days by DAPI staining-based fluorescence microscopic method relative to control; format: cell-based; conditions: human, 72 h, 1 µM, in the assay text read “at 1 uM” for “at 0.5 uM”; outline: as §1
BT-549 [25] = test: Cytotoxicity against human BT549 cells at 0.5 uM after 3 days by DAPI staining-based fluorescence microscopic method relative to control; format: functional; conditions: in the assay text read “at 1 uM” for “at 0.5 uM”; outline: as §1

O=C1C=CN(C(=O)/C=C/c2ccccc2)CC1
Activity (MDA-MB-231 [1]): 50%

COc1cc(/C=C/C(=O)N2CCCCC2)cc(OC)c1O
Activity (MDA-MB-231 [2]): inactive | Activity (MDA-MB-231 [3]): inactive | Activity (MDA-MB-231 [4]): inactive | Activity (MDA-MB-231 [5]): inactive | Activity (MDA-MB-231 [6]): inactive

COc1cc(CCC(=O)N2C=CC(=O)CC2)cc(OC)c1OC
Activity (MDA-MB-231 [1]): inactive

COc1cc(/C=C/C(=O)N2CCC(=O)CC2)cc(OC)c1O
Activity (MDA-MB-231 [7]): inactive | Activity (BT-549 [8]): >=15 - 80% | Activity (MDA-MB-231 [2]): Active | Activity (T47D [9]): >=15 - 80% | Activity (MDA-MB-231 [10]): 60% | Activity (SK-BR-3): >=15 - 80% | Activity (MCF7 [11]): >=15 - 80% | Activity (MDA-MB-231 [3]): Active | Activity (MDA-MB-231 [12]): inactive | Activity (MDA-MB-231 [13]): 20% | Activity (HCC38 [14]): >=15 - 80% | Activity (MDA-MB-231 [15]): Active | Activity (Hs-578T [16]): >=15 - 80% | pIC50 (MDA-MB-231 [17]): 5.18 | Activity (MDA-MB-468 [18]): >=15 - 80%

COc1cccc2c1C(=O)c1c(O)c3c(c(O)c1C2=O)C[C@@](O)(C(=O)CO)C[C@@H]3O[C@H]1C[C@H](N)[C@H](O)[C@H](C)O1 [DOXORUBICIN]
Activity (MDA-MB-468 [19]): 0.2 - 50% | Activity (T47D [20]): 0.2 - 50% | Activity (MCF7 [21]): 0.2 - 50% | Activity (HCC38 [22]): 0.2 - 50% | Activity (MDA-MB-231 [23]): 0.2 - 50% | Activity (Hs-578T [24]): 0.2 - 50% | Activity (HMEC): 23.9% | Activity (BT-549 [25]): 0.2 - 50%

COc1cc(/C=C/C(=O)N2C=CC(=O)CC2)cc(OC)c1OC
Activity (MDA-MB-231 [1]): 50%
